Measured values taken from ChEMBL document CHEMBL4834423, “Discovery of AG-270, a First-in-Class Oral MAT2A Inhibitor for the Treatment of Tumors with Homozygous MTAP Deletion” (J Med Chem, 2021).
pIC50: −log10 of the molar value.

How the values were obtained:
Cytochrome P450 2C19 [1] = biological target: T1, Cytochrome P450 2C19 (Homo sapiens, UniProt P33261); assay: Inhibition of CYP2C19 (unknown origin) assessed as inactivation relative to control; assay type: ADME
Cytochrome P450 2C9 = Cytochrome P450 2C9 (Homo sapiens, UniProt P11712); assay: Inhibition of CYP2C9 (unknown origin); assay type: ADME
Sequence of Cytochrome P450 2C9 (P11712 whole entry): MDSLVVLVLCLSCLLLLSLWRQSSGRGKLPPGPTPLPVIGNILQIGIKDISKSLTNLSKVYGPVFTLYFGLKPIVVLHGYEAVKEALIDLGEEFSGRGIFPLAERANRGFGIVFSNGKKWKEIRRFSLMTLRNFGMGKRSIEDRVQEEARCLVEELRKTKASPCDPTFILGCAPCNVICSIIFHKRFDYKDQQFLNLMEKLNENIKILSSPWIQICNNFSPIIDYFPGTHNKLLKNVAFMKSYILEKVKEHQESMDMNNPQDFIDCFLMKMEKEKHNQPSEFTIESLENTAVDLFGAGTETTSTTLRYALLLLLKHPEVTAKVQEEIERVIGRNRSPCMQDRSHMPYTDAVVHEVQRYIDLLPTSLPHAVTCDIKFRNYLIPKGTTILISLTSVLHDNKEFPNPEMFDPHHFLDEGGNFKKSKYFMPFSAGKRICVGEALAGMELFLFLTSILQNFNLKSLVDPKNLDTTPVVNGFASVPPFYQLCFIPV

[2] = Protein binding in rat plasma assessed as unbound fraction; assay type: ADME, cell-free
Cytochrome P450 3A4 = Cytochrome P450 3A4 (Homo sapiens, UniProt P08684); assay: Inhibition of CYP3A4 (unknown origin); assay type: ADME
Sequence of Cytochrome P450 3A4 (P08684 whole entry): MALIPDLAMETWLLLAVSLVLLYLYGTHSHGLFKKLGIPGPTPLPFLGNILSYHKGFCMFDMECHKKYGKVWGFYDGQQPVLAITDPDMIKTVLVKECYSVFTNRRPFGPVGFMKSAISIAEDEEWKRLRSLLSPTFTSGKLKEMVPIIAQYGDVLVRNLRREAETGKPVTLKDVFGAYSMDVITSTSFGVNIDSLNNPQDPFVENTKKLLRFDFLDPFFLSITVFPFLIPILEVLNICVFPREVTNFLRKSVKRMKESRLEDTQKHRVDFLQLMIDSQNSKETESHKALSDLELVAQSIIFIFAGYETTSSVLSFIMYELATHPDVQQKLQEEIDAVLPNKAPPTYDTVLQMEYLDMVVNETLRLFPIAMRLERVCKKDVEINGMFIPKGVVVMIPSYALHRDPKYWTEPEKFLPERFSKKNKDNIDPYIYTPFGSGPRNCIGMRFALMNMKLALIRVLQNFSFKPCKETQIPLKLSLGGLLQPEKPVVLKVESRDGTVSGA

HCT-116 = assay: Anticancer activity in MTAP-null human HCT116 cells xenografted mouse model assessed as tumor growth inhibition at 10 mg/kg, po qd treated for 38 days relative to control; assay type: functional; details: HCT-116, po, 912 h, time 38 day, read-out: TGI
[3] = Toxicity in MTAP-null human KP-4 cells xenografted mouse model assessed as body weight change at 10 to 200 mg/kg, po qd treated for 38 days; assay type: organism-based; details: in vivo, 912 h, dose 10-200 mg/kg, time 38 day
Outline: (§1)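 Subcutaneous KP4 MTAP-null xenograft mice, 12 per arm (60 animals), dosed orally once daily on days 24−38 at 10−200 mg/kg. Tumor SAM levels and plasma compound exposure were monitored; plasma sampled up to 24 h after the last dose. Mean tumor volume and body weight change were tracked; error bars are SEM.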

[4] = Protein binding in mouse plasma assessed as unbound fraction; assay type: ADME, cell-free
[5] = biological target: S-adenosylmethionine synthase isoform type-2 (Homo sapiens, UniProt P31153); assay: Inhibition of recombinant human MAT2A expressed in baculovirus infected Sf9 cells assessed as S-adenosyl methionine production using L-methionine as substrate incubated for 60 mins followed by substrate addition and measured after 60 mins relative to control; parameters: concentration or dose not given beside the values
Sequence of S-adenosylmethionine synthase isoform type-2 (P31153 whole entry, looked up, canonical isoform): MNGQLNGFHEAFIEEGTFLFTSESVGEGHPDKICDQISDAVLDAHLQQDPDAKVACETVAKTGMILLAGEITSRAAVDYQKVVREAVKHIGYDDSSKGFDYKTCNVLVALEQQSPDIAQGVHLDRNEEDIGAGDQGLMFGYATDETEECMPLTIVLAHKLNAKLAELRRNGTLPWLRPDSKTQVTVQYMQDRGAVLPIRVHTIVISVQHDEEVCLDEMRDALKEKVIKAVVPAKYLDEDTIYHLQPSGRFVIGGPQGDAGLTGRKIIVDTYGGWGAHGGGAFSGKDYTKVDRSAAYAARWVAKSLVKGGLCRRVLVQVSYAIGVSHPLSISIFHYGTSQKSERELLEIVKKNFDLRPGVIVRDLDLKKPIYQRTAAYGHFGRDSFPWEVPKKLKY

[6] = biological target: T2, UDP-glucuronosyltransferase 1A1 (Homo sapiens, UniProt P22309); assay: Inhibition of UGT1A1 (unknown origin); assay type: ADME
T2 sequence (P22309 whole entry): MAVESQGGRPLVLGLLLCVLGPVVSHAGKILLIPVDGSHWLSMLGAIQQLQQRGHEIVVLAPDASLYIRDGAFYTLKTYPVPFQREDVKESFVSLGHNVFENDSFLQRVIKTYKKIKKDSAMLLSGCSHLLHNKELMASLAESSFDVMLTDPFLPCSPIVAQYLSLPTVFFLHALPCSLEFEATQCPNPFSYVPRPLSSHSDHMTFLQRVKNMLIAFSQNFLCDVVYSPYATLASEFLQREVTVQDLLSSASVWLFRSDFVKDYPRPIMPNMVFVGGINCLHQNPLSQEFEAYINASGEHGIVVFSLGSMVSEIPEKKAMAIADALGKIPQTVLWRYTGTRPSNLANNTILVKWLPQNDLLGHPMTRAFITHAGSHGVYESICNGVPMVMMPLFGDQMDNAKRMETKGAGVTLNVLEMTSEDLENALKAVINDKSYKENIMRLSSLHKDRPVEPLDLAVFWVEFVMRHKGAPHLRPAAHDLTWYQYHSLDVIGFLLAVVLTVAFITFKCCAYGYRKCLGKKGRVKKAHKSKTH

KP-4 = assay: Anticancer activity in MTAP-null human KP-4 cells xenografted mouse model assessed as tumor growth inhibition at 10 mg/kg, po qd treated for 38 days relative to control; assay type: functional; details: KP-4, po, 912 h, time 38 day, read-out: TGI; outline: as §1
Cytochrome P450 2C19 [7] = biological target: T1, Cytochrome P450 2C19; assay: Inhibition of CYP2C19 (unknown origin); assay type: ADME
Cytochrome P450 2D6 = Cytochrome P450 2D6 (Homo sapiens, UniProt P10635); assay: Inhibition of CYP2D6 (unknown origin) assessed as inactivation relative to control; assay type: ADME
Sequence of Cytochrome P450 2D6 (P10635 whole entry): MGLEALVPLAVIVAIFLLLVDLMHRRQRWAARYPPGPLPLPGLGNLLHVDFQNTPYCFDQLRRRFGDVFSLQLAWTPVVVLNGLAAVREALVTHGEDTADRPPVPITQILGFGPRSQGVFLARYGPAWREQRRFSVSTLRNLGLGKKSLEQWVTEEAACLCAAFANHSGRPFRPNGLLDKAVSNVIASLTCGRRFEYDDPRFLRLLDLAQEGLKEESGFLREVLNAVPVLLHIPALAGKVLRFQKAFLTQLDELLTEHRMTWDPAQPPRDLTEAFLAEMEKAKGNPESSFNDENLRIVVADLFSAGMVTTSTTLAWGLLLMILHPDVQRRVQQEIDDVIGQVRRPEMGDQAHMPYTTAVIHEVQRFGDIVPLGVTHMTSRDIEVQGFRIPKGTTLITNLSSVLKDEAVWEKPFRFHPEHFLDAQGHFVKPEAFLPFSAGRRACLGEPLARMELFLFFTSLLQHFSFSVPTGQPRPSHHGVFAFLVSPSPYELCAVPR

T1 sequence (P33261 whole entry): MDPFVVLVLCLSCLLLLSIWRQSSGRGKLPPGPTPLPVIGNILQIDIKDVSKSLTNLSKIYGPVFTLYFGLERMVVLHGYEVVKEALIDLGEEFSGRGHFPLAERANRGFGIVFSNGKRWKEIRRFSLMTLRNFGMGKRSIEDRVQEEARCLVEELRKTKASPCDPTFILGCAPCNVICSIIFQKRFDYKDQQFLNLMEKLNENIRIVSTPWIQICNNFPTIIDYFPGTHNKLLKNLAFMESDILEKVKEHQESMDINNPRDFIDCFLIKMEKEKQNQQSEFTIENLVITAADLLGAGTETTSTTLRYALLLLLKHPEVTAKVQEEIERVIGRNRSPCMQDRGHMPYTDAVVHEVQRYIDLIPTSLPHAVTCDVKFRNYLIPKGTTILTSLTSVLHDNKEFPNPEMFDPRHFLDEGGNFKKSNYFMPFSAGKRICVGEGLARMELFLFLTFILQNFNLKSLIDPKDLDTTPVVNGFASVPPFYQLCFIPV

## COc1ccc(-c2c(Nc3ccccn3)[nH]c3c(C4=CCCCC4)c(-c4ccccc4)nn3c2=O)cc1
Cytochrome P450 2C19 [1]
  INH: > 50 µM
Cytochrome P450 2C9
  pIC50: < 5.00
[2]
  fraction unbound: 0.016
Cytochrome P450 3A4
  pIC50: < 5.00
HCT-116
  inhibition in vivo at 10 mg/kg: 75%
[3]
  Activity: Non-Toxic
[4]
  fraction unbound: 0.0028
[5]
  inhibition: 91%
[6]
  pIC50: 5.96
KP-4
  inhibition in vivo at 10 mg/kg: 36%
Cytochrome P450 2C19 [7]
  pIC50: < 5.00
Cytochrome P450 2D6
  INH: > 50 µM
